This is an account of results in ChEMBL document CHEMBL1629507, “Small molecule inhibitors of hantavirus infection” (Bioorg Med Chem Lett, 2010).

Where a SMILES comes first, the peptide text is derived from it. The star is where a group is joined. Tos = Cc1ccc(S(=O)(=O)*)cc1

For orientation: inhibition means the drop in the measured response relative to a control, in per cent.

In the assay the target is Integrin alpha-V/beta-3 (Homo sapiens) (UniProt P05106+P06756). Description: Inhibition of human alphaVbeta3 receptor expressed in african green monkey Vero E6 cells assessed as inhibition of SNV infection in cells at 1 uM by immunofluorescent assay. In kind it is cell-based. The gist of the method: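 Vero E6 cells (10^4/well, duplicate wells) were grown 24 h at 37 °C in MEM with 2.5% FBS. They were pretreated 1 h at 37 °C with small molecules (1 µM) or cyclic peptides (2 mM, in PBS pH 7.4). SNV strain SN77734 (500–1,000 FFU/ml) was then added for 1 h, then washed out. After 24–36 h, cells were fixed and stained with anti-SNV N plus FITC antibody, and foci counted. % inhibition is relative to untreated cells, normalized to ReoPro 80 µg/ml set as 80%; at least 4 replicates.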
Consider `O=C(CCCn1c(=O)c2sccc2n(Cc2ccc(F)cc2)c1=O)NCc1ccco1`, for which the inhibition came to 0%.

Regarding `O=C(NC(C(=O)N/N=C/c1ccco1)c1nnc(O)c2ccccc12)c1ccccc1` (stereo not given), the inhibition is 33%.

Take `CCOC(=O)N1CCC(NC(=O)C(Cc2ccccc2)NS(=O)(=O)c2cccc3nsnc23)CC1` (stereo not given): the inhibition worked out at 0%.

Regarding `COc1ccccc1CNC(=O)C(Cc1ccccc1)NS(=O)(=O)c1cccc2cccnc12` (stereo not given), the inhibition was found to be 9.6%.

As for `NS(=O)(=O)c1ccc(CCNC(=O)C(Cc2ccccc2)NS(=O)(=O)c2cccc3nsnc23)cc1` (stereo not given), the inhibition was found to be 9.6%.

For `O=C(NCc1ccco1)C(Cc1ccccc1)NS(=O)(=O)c1ccc2nsnc2c1` (stereo not given), the inhibition was found to be 21%.

Turning to `Cc1ccc(S(=O)(=O)NC(CC(=O)NCc2cccnc2)c2ccco2)cc1` (stereo not given), the inhibition came to 7%.

`COc1ccc(OC)c(CNC(=O)C2CCCN(c3ncnc4onc(C)c34)C2)c1` (stereo not given): the inhibition is 0%.

In the case of `COc1ccc(NC(=O)C(Cc2ccccc2)NS(=O)(=O)c2cccc3cccnc23)c(OC)c1` (stereo not given), the inhibition was found to be 22.5%.

As for `COc1ccccc1CNC(=O)C1CCCN(c2ncnc3onc(-c4ccc(F)cc4)c23)C1` (stereo not given), the inhibition worked out at 16%.

Turning to `Cc1cc(C)cc(-n2c(=O)c3sccc3n(CC(=O)N3CCN(c4ccccc4)CC3)c2=O)c1`, the inhibition was found to be 2.2%.

Take `Cc1cccc(NC(=O)C(Cc2ccccc2)NS(=O)(=O)c2cccc3nsnc23)n1` (stereo not given): the inhibition was 17.7%.

`O=C(NCCc1ccc(Cl)cc1)C1CCCN(c2ncnc3onc(-c4ccc(F)cc4)c23)C1` (stereo not given): the inhibition amounted to 14.5%.

Turning to `O=C(CSc1nc2nccnc2c(=O)n1Cc1ccc2c(c1)OCO2)NCCc1ccccc1`, the inhibition stood at 8%.

As to `COc1cccc(C(CC(=O)NCCCN2CCOCC2)NS(=O)(=O)c2ccc(C)cc2)c1OC` (stereo not given), the inhibition is 0%.

With `Cc1ccc(S(=O)(=O)NC(Cc2ccccc2)C(=O)NC(CCCNC(=N)N)C(=O)O)cc1` (stereo not drawn) (Tos-Phe-Arg-OH; configuration not given here), the inhibition was 0%.

Regarding `O=C(NCCc1ccccc1)C(Cc1ccccc1)NS(=O)(=O)c1cccc2nsnc12` (stereo not given), the inhibition was determined as 0%.

Take `O=C(CC(NS(=O)(=O)c1ccc(Cl)cc1)c1ccco1)NCc1cccnc1` (stereo not given): the inhibition came to 9.6%.

Turning to `O=C(NC(Cc1c[nH]c2ccccc12)C(=O)OCC(=O)c1ccc(Cl)cc1)Oc1ccccc1` (stereo not given), the inhibition came to 29%.

Turning to `O=C(CSc1nc2ccsc2c(=O)n1-c1ccc(Cl)cc1)NCCc1ccc(Cl)cc1`, the inhibition is 11.4%.

Take `O=C(C(Cc1ccccc1)NS(=O)(=O)c1ccc2nsnc2c1)N1CCn2c1nc1ccccc12` (stereo not given): the inhibition is 0%.

As to `COc1ccc(Cl)cc1NC(=O)C(Cc1ccccc1)NS(=O)(=O)c1cccc2cccnc12` (stereo not given), the inhibition is 8%.

`COc1ccc(CNC(=O)c2ccc3c(c2)N(Cc2ccccc2)C(=O)c2ccccc2S3)cc1`: the inhibition stood at 22%.

As to `Cc1ccc(Cl)cc1NC(=O)C(Cc1ccccc1)NS(=O)(=O)c1cccc2nsnc12` (stereo not given), the inhibition stood at 3.2%.

With `O=C1c2cccnc2C(=O)N1Cc1ccc(F)cc1S(=O)(=O)N1CCC(Cc2ccccc2)CC1`, the inhibition amounted to 0%.

With `CN1CCN(C(=O)C(Cc2ccccc2)NS(=O)(=O)c2cccc3cccnc23)CC1` (stereo not given), the inhibition came to 0%.

In the case of `O=C(NCCC1=CCCCC1)C(Cc1ccccc1)NS(=O)(=O)c1cccc2cccnc12` (stereo not given), the inhibition was determined as 19.3%.

On to `COc1ccc(CCNC(=O)C(Cc2ccccc2)NS(=O)(=O)c2cccc3nsnc23)cc1OC` (stereo not given), for which the inhibition was found to be 0%.

As for `COc1ccc(S(=O)(=O)NC(CC(=O)NCc2ccc3c(c2)OCO3)c2ccco2)cc1` (stereo not given), the inhibition was determined as 0%.

Consider `O=S(=O)(c1cccc(SCc2ccccc2)c1)c1cccc(SCc2ccccc2)c1`, for which the inhibition amounted to 44.2%.

With `CCc1ccccc1NC(=O)C(Cc1ccccc1)NS(=O)(=O)c1cccc2nsnc12` (stereo not given), the inhibition is 2%.

`CCOC(=O)C(NC(=O)/C(=C/c1ccc(Cl)cc1)NC(=O)c1ccco1)C(C)C` (stereo not given): the inhibition was found to be 0%.

On to `Cc1cc(NC(=O)C(Cc2ccccc2)NS(=O)(=O)c2cccc3cccnc23)no1` (stereo not given), for which the inhibition worked out at 9.6%.

Consider `Cc1cccc(OCC(=O)N/N=C/c2ccc(OC(=O)/C=C/c3ccco3)cc2)c1`, for which the inhibition was 8%.

Regarding `CCCN(CCC)CCNC(=O)C(Cc1ccccc1)NS(=O)(=O)c1cccc2nsnc12` (stereo not given), the inhibition amounted to 34%.

With `CCOc1ccccc1CNC(=O)C1CCCN(c2ncnc3onc(-c4ccc(F)cc4)c23)C1` (stereo not given), the inhibition was 18%.

Take `COc1ccc(OC)c(CNC(=O)C2CCCN(c3ncnc4onc(-c5ccc(F)cc5)c34)C2)c1` (stereo not given): the inhibition was 28%.

As to `O=C(CCn1c(=O)c2ccccc2n(Cc2cc(=O)n3ccccc3n2)c1=O)NCc1ccco1`, the inhibition stood at 15%.

For the molecule `O=C1c2cccnc2C(=O)N1Cc1ccc(F)cc1S(=O)(=O)N1CCN(c2ccccc2F)CC1`, the inhibition is 2.3%.

For `CCC1CCCCN1CCNC(=O)C(Cc1ccccc1)NS(=O)(=O)c1ccc2nsnc2c1` (stereo not given), the inhibition is 0%.

Regarding `COc1ccc(CCNC(=O)C(Cc2ccccc2)NS(=O)(=O)c2ccc(Br)cc2)cc1OC` (stereo not given), the inhibition came out at 14%.

For the molecule `O=C(Nc1ccccc1Cl)C(Cc1ccccc1)NS(=O)(=O)c1cccc2nsnc12` (stereo not given), the inhibition turned out to be 10%.

Take `O=C(NCc1cccc(Cl)c1)C1CCCN(c2ncnc3onc(-c4ccc(F)cc4)c23)C1` (stereo not given): the inhibition was found to be 6%.

Take `O=C(Cn1c(=O)n(Cc2ccc3c(c2)OCO3)c(=O)c2ccccc21)NCCc1ccccc1`: the inhibition is 25.9%.

`CC1CCN(CCNC(=O)C(Cc2ccccc2)NS(=O)(=O)c2cccc3cccnc23)CC1` (stereo not given): the inhibition was 7%.

On to `O=C(NCc1ccccc1Cl)C(Cc1ccccc1)NS(=O)(=O)c1cccc2cccnc12` (stereo not given), for which the inhibition was 21.4%.

As to `O=C(NCc1cccs1)C(Cc1ccccc1)NS(=O)(=O)c1cccc2cccnc12` (stereo not given), the inhibition came to 12%.

`O=C(NCC1CCCO1)C(Cc1ccccc1)NS(=O)(=O)c1cccc2nsnc12` (stereo not given): the inhibition is 2%.

As for `Cc1cccc(CN2C(=O)c3ccccc3Sc3ccc(C(=O)NCc4cccs4)cc32)c1`, the inhibition was found to be 8.3%.

Regarding `CCC(Sc1nc2ccsc2c(=O)n1Cc1ccc2c(c1)OCO2)C(=O)NCc1ccco1` (stereo not given), the inhibition was determined as 41%.

For the molecule `O=C(CCCn1c(=O)c2sccc2n(Cc2ccc(F)cc2Cl)c1=O)NCc1ccco1`, the inhibition stood at 12.2%.

For `Cc1noc2ncnc(N3CCCC(C(=O)NCc4ccc5c(c4)OCO5)C3)c12` (stereo not given), the inhibition is 3%.

As for `COc1ccccc1C1CC(c2c(O)[nH]c(=O)n(CCc3ccccc3)c2=O)=Nc2ccccc2S1` (stereo not given), the inhibition is 18%.

With `COc1ccccc1NC(=O)C(Cc1ccccc1)NS(=O)(=O)c1cccc2cccnc12` (stereo not given), the inhibition stood at 19.3%.

Take `Cc1nnc(SCC(=O)NCCc2cccs2)c2nn(-c3ccccc3)c(C)c12`: the inhibition amounted to 17%.

`O=C(N/N=C/c1ccc(Br)s1)c1cc(-c2ccccc2)nc2ccccc12`: the inhibition is 5%.

For `Cc1cccc(C)c1NC(=S)N/N=C\c1cn(C)c2ccc(S(=O)(=O)N3CCOCC3)cc12`, the inhibition is 0%.

Turning to `O=C(C(Cc1ccccc1)NS(=O)(=O)c1cccc2cccnc12)N1CCC2(CC1)OCCO2` (stereo not given), the inhibition came to 9%.

For the molecule `N#Cc1ccccc1OCC(=O)N/N=C/c1cc(Br)ccc1OC(=O)c1ccccc1`, the inhibition was determined as 15%.

In the case of `O=C(CSc1nc2ccccc2n1S(=O)(=O)c1ccc(Cl)cc1)NCCc1ccccc1`, the inhibition is 13.6%.

As for `O=C(CSc1nc2ccccc2c(=O)n1Cc1ccc2c(c1)OCO2)NCc1ccco1`, the inhibition is 34.2%.

Consider `O=C(CCNS(=O)(=O)c1cccc2nsnc12)N(CCc1ccccc1)Cc1ccccc1`, for which the inhibition was found to be 0%.

In the case of `COc1ccc(CNC(=O)C2CCCN(c3ncnc4onc(C)c34)C2)cc1` (stereo not given), the inhibition is 4.6%.

As for `O=C(NC1CCCc2ccccc21)C(Cc1ccccc1)NS(=O)(=O)c1cccc2nsnc12` (stereo not given), the inhibition is 0%.

Take `O=C(CSc1nc2nccnc2c(=O)n1Cc1cccs1)NCCc1ccccc1`: the inhibition was 6%.

For the molecule `CC(C)c1ccc(S(=O)(=O)c2nnn3c2nc(NC(C)c2ccccc2)c2sccc23)cc1` (stereo not given), the inhibition is 8%.

Take `O=C(NCc1ccccc1)C(Cc1ccccc1)NS(=O)(=O)c1cccc2cccnc12` (stereo not given): the inhibition stood at 11.2%.

As to `Cc1ccc(Cl)cc1NC(=O)C(Cc1ccccc1)NS(=O)(=O)c1cccc2cccnc12` (stereo not given), the inhibition was found to be 14%.

With `N#Cc1ccccc1Cn1c(=O)n(CCC(=O)NCc2ccc3c(c2)OCO3)c(=O)c2ccccc21`, the inhibition turned out to be 1%.

On to `O=C(O)CCCCCNC(=O)/C(=C/c1ccccc1)NC(=O)c1ccco1`, for which the inhibition came out at 0%.

With `CC(NC(=O)C(Cc1ccccc1)NS(=O)(=O)c1cccc2nsnc12)c1ccccc1` (stereo not given), the inhibition was 2%.

For the molecule `O=C(C(Cc1ccccc1)NS(=O)(=O)c1ccc2nsnc2c1)N1CCC2(CC1)OCCO2` (stereo not given), the inhibition is 6%.

For `O=C(NCc1ccccc1Cl)C(Cc1ccccc1)NS(=O)(=O)c1cccc2nsnc12` (stereo not given), the inhibition stood at 0%.

Take `COc1ccc(CCNC(=O)C(Cc2ccccc2)NS(=O)(=O)c2ccc(Cl)cc2)cc1OC` (stereo not given): the inhibition was 14%.

Take `COc1ccc(Cc2cccc(CNC(=O)C3CCCN(c4ncnc5onc(-c6ccc(F)cc6)c45)C3)c2)cc1` (stereo not given): the inhibition turned out to be 39%.

As to `COc1ccc(/C=N/NC(=O)c2sc3ccccc3c2Cl)cc1CSc1ccccn1`, the inhibition was 0%.

Turning to `O=C(NCCC1=CCCCC1)C(Cc1ccccc1)NS(=O)(=O)c1cccc2nsnc12` (stereo not given), the inhibition is 0%.

For `O=C(NCC1COc2ccccc2O1)C(Cc1ccccc1)NS(=O)(=O)c1ccc2nsnc2c1` (stereo not given), the inhibition was found to be 20%.

`O=C(NCc1cccnc1)C(Cc1ccccc1)NS(=O)(=O)c1cccc2nsnc12` (stereo not given): the inhibition was 35%.

Take `O=C(c1ccco1)N1CCN(C(=O)C(Cc2ccccc2)NS(=O)(=O)c2ccc3nsnc3c2)CC1` (stereo not given): the inhibition was 22%.
